Measured values from ChEMBL document CHEMBL1944616, “Benzoxaborole antimalarial agents. Part 2: Discovery of fluoro-substituted 7-(2-carboxyethyl)-1,3-dihydro-1-hydroxy-2,1-benzoxaboroles” (Bioorg Med Chem Lett, 2012).

Assays:
Plasmodium falciparum = experiment: Antimalarial activity against ring stage Plasmodium falciparum 3D7 infected in human erythrocytes after 48 hrs by flow cytometry; assay type: functional, organism-based; settings: 3D7, 48 h
[1] = Growth inhibition of human Jurkat cells at 25 uM after 72 hrs by MTT assay; assay type: cell-based; settings: read-out: GI
Method in brief: (§1)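 Cytotoxicity counter-screen on human Jurkat (T cell) and human HeLa (cervical carcinoma) cell lines. Selected compounds were tested at one fixed concentration each.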

[2] = Growth inhibition of human HeLa cells at 25 uM after 72 hrs by MTT assay; assay type: cell-based; settings: read-out: GI; method in brief: as §1

Compound	IC50 (Plasmodium falciparum) [µM]	inhibition at 72 h, 25 µM [1] [%]	inhibition at 72 h, 25 µM [2] [%]
O=C(O)C(F)Cc1cccc2c1B(O)OC2 (stereo not given)	0.83	–	–
Cc1ccc(CCC(=O)O)c2c1COB2O	1.45	–	–
CC(=O)Nc1ccc(CCC(=O)O)c2c1COB2O	> 5	–	–
O=P(O)(O)CCc1cccc2c1B(O)OC2	> 5	3	26
O=C1NC(=O)C(Cc2cccc3c2B(O)OC3)N1 (stereo not given)	> 5	14.1	67.7
O=C(O)C1CCc2ccc3c(c2C1)B(O)OC3 (stereo not given)	1.82	–	–
O=C(O)CCc1c(Cl)ccc2c1B(O)OC2	0.75	–	–
COc1cc(CCC(=O)O)c2c(c1)COB2O	3.48	–	–
O=C(O)CCc1cc(Cl)cc2c1B(O)OC2	1.33	–	–
O=C(O)CCc1cc(F)cc2c1B(O)OC2	0.061	–	–
O=C1C(O)=C([C@H]2CC[C@H](c3ccc(Cl)cc3)CC2)C(=O)c2ccccc21 [ATOVAQUONE]	0.001	–	–
